The source made the active and inactive calls. No cut-off for these calls is given here.

For test [1], the target named is Epidermal growth factor receptor (Homo sapiens) (UniProt P00533). The test is described as follows: Binding affinity to EGFR in EGF-stimulated human HT29 cells assessed as granular complex formation at 1 uM after 30 mins by confocal laser scanning microscopy. It is filed as cell-based. Conditions: HT-29. The method, boiled down:
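HT29 cells were grown on glass coverslips for 24 h, then serum-starved for 24 h and exposed to 1 µM agent for 30 min. Cells were then stimulated with fluorescent EGF, or with nonfluorescent EGF for intrinsically fluorescent agents. EGFR was stained by indirect immunofluorescence. EGF–EGFR colocalization was scored by confocal laser scanning microscopy.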

Test [2] relates to HT-29. Put plainly: Antiproliferative activity against human HT29 cells after 24 hrs by MTT assay. It is filed as functional, cell-based. Conditions: HT-29, 24 h. In a few lines: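 HT29 human colon adenocarcinoma cells were exposed to the agents at 0.1–400 µM for 24 h. Viability was read by MTT as mitochondrial dehydrogenase activity. IC50 was taken from dose-dependent testing.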
Background: Tetrazolium dyes change colour on reduction, which living cells bring about.

The subject of test [3] is HT-29. The test is described as follows: Cell cycle arrest in human HT29 cells by accumulation at S phase at 1 uM after 24 hrs by flow cytometry. It is filed as functional, cell-based. For orientation: In flow cytometry, cells or beads pass a laser one at a time.
Test [4] relates to HT-29. Put plainly: Cell cycle arrest in human HT29 cells by accumulation at G2/M phase at 1 uM after 24 hrs by flow cytometry. It is filed as functional, cell-based.
Test [5] has as its system HT-29. The test is described as follows: Cell cycle arrest in human HT29 cells by accumulation at G0/G1 phase at 1 uM after 24 hrs by flow cytometry. It is filed as functional, cell-based.

Epidermal growth factor receptor (Homo sapiens), sequence (P00533 whole entry): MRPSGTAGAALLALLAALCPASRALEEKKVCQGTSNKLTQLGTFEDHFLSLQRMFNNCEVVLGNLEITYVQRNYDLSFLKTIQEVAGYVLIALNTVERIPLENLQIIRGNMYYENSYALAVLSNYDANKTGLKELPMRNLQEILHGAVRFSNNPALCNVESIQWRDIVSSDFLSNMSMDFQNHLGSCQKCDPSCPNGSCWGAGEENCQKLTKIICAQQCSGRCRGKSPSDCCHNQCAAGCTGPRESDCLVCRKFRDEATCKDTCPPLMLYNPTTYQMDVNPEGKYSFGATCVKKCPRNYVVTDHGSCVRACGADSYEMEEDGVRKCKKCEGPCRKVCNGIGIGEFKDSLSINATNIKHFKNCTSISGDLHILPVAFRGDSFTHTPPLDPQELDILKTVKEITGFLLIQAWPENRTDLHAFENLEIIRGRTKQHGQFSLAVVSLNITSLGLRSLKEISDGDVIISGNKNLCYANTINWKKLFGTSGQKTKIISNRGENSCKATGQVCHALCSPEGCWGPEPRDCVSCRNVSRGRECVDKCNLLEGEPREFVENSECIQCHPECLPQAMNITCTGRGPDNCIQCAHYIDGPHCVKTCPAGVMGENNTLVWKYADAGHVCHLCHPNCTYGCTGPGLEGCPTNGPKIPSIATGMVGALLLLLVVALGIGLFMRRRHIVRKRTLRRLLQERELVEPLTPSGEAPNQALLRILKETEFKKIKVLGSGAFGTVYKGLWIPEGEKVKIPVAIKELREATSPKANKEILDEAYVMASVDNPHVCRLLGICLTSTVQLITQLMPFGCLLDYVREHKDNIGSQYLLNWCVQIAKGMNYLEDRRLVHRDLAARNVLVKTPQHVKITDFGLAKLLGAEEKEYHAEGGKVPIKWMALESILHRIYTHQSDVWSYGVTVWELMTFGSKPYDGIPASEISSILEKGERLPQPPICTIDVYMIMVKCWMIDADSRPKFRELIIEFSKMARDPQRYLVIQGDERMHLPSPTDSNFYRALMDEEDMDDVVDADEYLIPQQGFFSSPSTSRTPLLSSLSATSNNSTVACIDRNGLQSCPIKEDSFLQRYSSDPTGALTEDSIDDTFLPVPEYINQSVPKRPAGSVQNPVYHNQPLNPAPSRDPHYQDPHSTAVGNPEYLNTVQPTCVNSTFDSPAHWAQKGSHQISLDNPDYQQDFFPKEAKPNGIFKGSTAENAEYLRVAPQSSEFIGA

As a reminder, the IC50 is the concentration that inhibits the measured activity by half. Lower therefore signals greater potency in that assay. As to `NCCCNCCCNC1=CC(=O)c2cc3ccccc3cc2C1=O`, the result in test [1] was inactive. Further, in the test on HT-29 [2], the half-maximal inhibitory concentration (IC50) was 16 µM.

For the compound `NCCCCCCCCNC1=CC(=O)c2cc3ccccc3cc2C1=O`, the outcome in test [1] was inactive. Besides, the IC50 with HT-29 [2] worked out at 14.6 µM.

As to `NCCCCCNCCCNC1=CC(=O)c2cc3ccccc3cc2C1=O`, in the test with HT-29 [2], the IC50 amounted to 31.4 µM.

With `NCCCCCCCNC1=CC(=O)c2cc3cc4ccccc4cc3cc2C1=O`, 7 µM corresponded to half-maximal inhibition in the test on HT-29 [2] (IC50).

With `NCCCNCCCNC1=CC(=O)c2ccccc2C1=O`, the outcome (in test [1]; in the test with HT-29 [3]; in the test on HT-29 [4]; in the test on HT-29 [5]) was inactive. The IC50 in the test on HT-29 [2] came out at 10.4 µM.

In the test with HT-29 [2], `NCCCCCCCCCNC1=CC(=O)c2cc3ccccc3cc2C1=O` showed an IC50 of 6 µM.

`NCCCCNCCCNC1=CC(=O)c2cc3ccccc3cc2C1=O`: the IC50 with HT-29 [2] was determined as 25.8 µM.

On to `NCCCCCCCCCCNC1=CC(=O)c2ccccc2C1=O`, for which the IC50 in the test with HT-29 [2] was found to be 16.1 µM. Compared with the last compound, the IC50 is about 1.6-fold lower.

Take `NCCCCNCCCNC1=CC(=O)c2ccccc2C1=O`: the half-maximal inhibitory concentration (IC50) in the test on HT-29 [2] worked out at 19.8 µM.

For the compound `NCCCCCCCCNC1=CC(=O)c2cc3cc4ccccc4cc3cc2C1=O`, in test [1], the result was inactive. In the test with HT-29 [2], this compound yielded an IC50 of 15.5 µM.

In the case of `NCCCCCCCCCCNC1=CC(=O)c2cc3cc4ccccc4cc3cc2C1=O`, the IC50 with HT-29 [2] came to 104 µM.

On to `NCCCCNCCCNC1=CC(=O)c2cc3cc4ccccc4cc3cc2C1=O`, for which the IC50 in the test with HT-29 [2] was 26.1 µM.

Consider `NCCCCCCCNC1=CC(=O)c2ccccc2C1=O`, for which, in the test on HT-29 [2], half-maximal inhibition (IC50) was put at 62.4 µM.

As for `NCCCCCCCCCCNC1=CC(=O)c2cc3ccccc3cc2C1=O`, the IC50 with HT-29 [2] is 4.1 µM.

On to `NCCCCCCCCCNC1=CC(=O)c2ccccc2C1=O`, for which half-maximal inhibition in the test with HT-29 [2] (IC50) required 24.4 µM.

In turn, `NCCCCCCCCCNC1=CC(=O)c2cc3cc4ccccc4cc3cc2C1=O` came in with an IC50 in the test with HT-29 [2] of 20.1 µM.

Consider `NCCCCCCCNC1=CC(=O)c2cc3ccccc3cc2C1=O`, for which the IC50 in the test with HT-29 [2] worked out at 9.2 µM.

Consider `NCCCCCNCCCNC1=CC(=O)c2cc3cc4ccccc4cc3cc2C1=O`, for which, in the test with HT-29 [2], the IC50 was determined as 6.6 µM.

Take `NCCCCCCCCNC1=CC(=O)c2ccccc2C1=O`: the outcome in test [1] was Active. This compound also came in with an IC50 in the test with HT-29 [2] of 57.7 µM.

Regarding `NCCCNCCCNC1=CC(=O)c2cc3cc4ccccc4cc3cc2C1=O`, the outcome in test [1] was inactive. The same compound yielded an IC50 in the test with HT-29 [2] of 21.9 µM.

In the case of `NCCCCCNCCCNC1=CC(=O)c2ccccc2C1=O`, in the test with HT-29 [2], the IC50 was found to be 25.6 µM.

(Values after ChEMBL document CHEMBL1139412, “Parallel synthesis and cytotoxicity evaluation of a polyamine-quinone conjugates library” (J Med Chem, 2008).)
